Article PMC2871064 (Cancer research, 2010)
Like-named read-outs stand apart in the source and are kept apart here.

Key:
[1] = tested on: SK-MEL-3 tumors; assay: Effect of [^131I]MIP-1145 on SK-MEL-3 tumor growth and survival; assay type: in vivo, athymic nude mice; details: multiple doses, 25 MBq or 2.5 GBq/m^2
[2] = tested on: A375 xenografts; assay: Tissue distribution in mice bearing A375 xenografts; assay type: in vivo, NCr^nu/nu mice; details: A375 xenograft mice; for Tissue distribution: Blood: tail vein
Procedure, shortened: (§1)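 Male athymic NCr nu/nu mice received 0.25 mL of cells (8 × 10⁶/mL in 1:1 D-PBS-glucose-pyruvate/Matrigel) into the right hind flank. Tumours were used at 100–500 mm³ (~21 days). Tail-vein bolus of ~74 KBq tracer in 0.05 mL; n = 5 per time point. Mice were killed by CO₂ at 1, 4 and 24 h. Organs and tumour were weighed wet and gamma-counted; results are %ID/g, mean ± SD.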

[3] = Pharmacokinetics and gamma camera imaging in cynomolgus monkeys; assay type: in vivo
Procedure, shortened: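 Four cynomolgus monkeys (2 female, 2 male), Telazol-anaesthetised, received 185 MBq radiotracer iv without thyroid blockade. Serial anterior/posterior gamma-camera imaging was performed. Blood was drawn at 5, 30, 60, 120 and 360 min and at 24, 48 and 72 h. Urine was pooled over 0–6, 6–24, 24–48 and 48–72 h. Analysis was non-compartmental, with CL = dose/AUC and Vss = MRT × CL.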

[4] = Monte Carlo simulation of radiation dose to human eye substructures; details: human projection
[5] = tested on: B16F10 xenografts; details: cited from earlier work
[6] = tested on: SK-MEL-3 xenografts; assay: Tissue distribution in mice bearing SK-MEL-3 xenografts; assay type: in vivo, NCr^nu/nu mice; details: SK-MEL-3 xenograft mice, 1 hour
Procedure, shortened: as §1

[7] = both, cynomolgus monkey, blood, iv, 185 MBq

Structure (SMILES): CCN(CC)CCNC(=O)c1cc(I)c(NC(=O)c2ccc(F)cc2)cc1OC [[^131I]MIP-1145, N-(2-diethylamino-ethyl)-4-(4-fluoro-benzamido)-5-iodo-2-methoxy-benzamide]
- Duration of response [1]: over 125 days
- Tissue distribution: Adipose ([2]; 1 hour): 1.56 ± 0.23 %ID/g
- Tissue distribution: Bone ([2]; 1 hour): 1.34 ± 0.12 %ID/g
- Tissue distribution: Brain ([2]; 1 hour): 0.60 ± 0.17 %ID/g
- Tissue distribution: Heart ([2]; 1 hour): 1.96 ± 0.33 %ID/g
- Tissue distribution: Kidneys ([2]; 1 hour): 14.26 ± 2.73 %ID/g
- Tissue distribution: Large Intestine ([2]; 1 hour): 2.69 ± 0.49 %ID/g
- Tissue distribution: Liver ([2]; 1 hour): 6.79 ± 1.33 %ID/g
- Tissue distribution: Lungs ([2]; 1 hour): 9.81 ± 0.88 %ID/g
- Tissue distribution: Skeletal Muscle ([2]; 1 hour): 1.03 ± 0.09 %ID/g
- Tissue distribution: Small Intestine ([2]; 1 hour): 9.19 ± 3.32 %ID/g
- Tissue distribution: Spleen ([2]; 1 hour): 4.54 ± 1.34 %ID/g
- Tissue distribution: Stomach ([2]; 1 hour): 6.22 ± 2.34 %ID/g
- Tissue distribution: Testes ([2]; 1 hour): 1.58 ± 0.22 %ID/g
- Tissue distribution: Tumor ([2]; 1 hour): 2.38 ± 0.75 %ID/g
- Tissue distribution: Blood ([2]; 1 hour post-injection): 0.46 ± 0.05 %ID/g
- Tissue distribution: Adipose ([2]; 4 hours): 1.10 ± 0.46 %ID/g
- Tissue distribution: Bone ([2]; 4 hours): 0.74 ± 0.07 %ID/g
- Tissue distribution: Brain ([2]; 4 hours): 0.16 ± 0.01 %ID/g
- Tissue distribution: Heart ([2]; 4 hours): 1.04 ± 0.06 %ID/g
- Tissue distribution: Kidneys ([2]; 4 hours): 8.53 ± 1.20 %ID/g
- Tissue distribution: Large Intestine ([2]; 4 hours): 13.81 ± 5.14 %ID/g
- Tissue distribution: Liver ([2]; 4 hours): 4.30 ± 0.45 %ID/g
- Tissue distribution: Lungs ([2]; 4 hours): 7.24 ± 1.31 %ID/g
- Tissue distribution: Skeletal Muscle ([2]; 4 hours): 0.58 ± 0.12 %ID/g
- Tissue distribution: Small Intestine ([2]; 4 hours): 12.44 ± 2.02 %ID/g
- Tissue distribution: Spleen ([2]; 4 hours): 2.57 ± 0.51 %ID/g
- Tissue distribution: Stomach ([2]; 4 hours): 4.57 ± 1.77 %ID/g
- Tissue distribution: Testes ([2]; 4 hours): 0.90 ± 0.13 %ID/g
- Tissue distribution: Tumor ([2]; 4 hours): 1.19 ± 0.07 %ID/g
- Tissue distribution: Blood ([2]; 4 hours post-injection): 0.26 ± 0.04 %ID/g
- Tissue distribution: Adipose ([2]; 24 hours): 0.13 ± 0.12 %ID/g
- Tissue distribution: Bone ([2]; 24 hours): 0.03 ± 0.02 %ID/g
- Tissue distribution: Brain ([2]; 24 hours): 0.01 ± 0.00 %ID/g
- Tissue distribution: Heart ([2]; 24 hours): 0.02 ± 0.02 %ID/g
- Tissue distribution: Kidneys ([2]; 24 hours): 0.21 ± 0.08 %ID/g
- Tissue distribution: Large Intestine ([2]; 24 hours): 1.35 ± 0.36 %ID/g
- Tissue distribution: Liver ([2]; 24 hours): 0.32 ± 0.06 %ID/g
- Tissue distribution: Lungs ([2]; 24 hours): 0.37 ± 0.15 %ID/g
- Tissue distribution: Skeletal Muscle ([2]; 24 hours): 0.02 ± 0.01 %ID/g
- Tissue distribution: Small Intestine ([2]; 24 hours): 0.59 ± 0.24 %ID/g
- Tissue distribution: Spleen ([2]; 24 hours): 0.15 ± 0.20 %ID/g
- Tissue distribution: Stomach ([2]; 24 hours): 0.67 ± 0.27 %ID/g
- Tissue distribution: Testes ([2]; 24 hours): 0.16 ± 0.05 %ID/g
- Tissue distribution: Tumor ([2]; 24 hours): 0.04 ± 0.02 %ID/g
- Tissue distribution: Blood ([2]; 24 hours post-injection): 0.04 ± 0.02 %ID/g
- MRT [3, 7]: 47 ± 5 h
- Vd [3, 7]: 19 ± 3 L
- clearance [3, 7]: 6.67 mL/min
- Injected dose recovered in the urine ([3]; cynomolgus monkeys, by 72 hours post-injection): 28%
- Administered activity needed to reach the lens TD5/5 of 10 Gy for cataracts [4]: 7.7 GBq
- Administered activity needed to reach the retina TD5/5 of 45 Gy for retinopathy [4]: 20.8 GBq
- Tumor uptake ([5]; specific activity 55.5 GBq/mmol): 9.28 ± 2.24 %ID/g
- Tumor uptake ([5]; specific activity 55.5 TBq/mmol): 10.17 ± 1.81 %ID/g
- Tissue distribution: Adipose [6]: 4.15 ± 2.89 %ID/g
- Tissue distribution: Bone [6]: 1.71 ± 0.28 %ID/g
- Tissue distribution: Brain [6]: 0.82 ± 0.06 %ID/g
- Tissue distribution: Heart [6]: 2.36 ± 0.18 %ID/g
- Tissue distribution: Kidneys [6]: 16.55 ± 0.52 %ID/g
- Tissue distribution: Large Intestine [6]: 2.93 ± 0.54 %ID/g
- Tissue distribution: Liver [6]: 7.94 ± 1.12 %ID/g
- Tissue distribution: Lungs [6]: 9.70 ± 1.28 %ID/g
- Tissue distribution: Skeletal Muscle [6]: 1.39 ± 0.16 %ID/g
- Tissue distribution: Small Intestine [6]: 15.19 ± 1.50 %ID/g
- Tissue distribution: Spleen [6]: 7.26 ± 1.18 %ID/g
- Tissue distribution: Stomach [6]: 12.85 ± 2.53 %ID/g
- Tissue distribution: Testes [6]: 1.51 ± 0.18 %ID/g
